These results are taken from ChEMBL document CHEMBL1157486, “2-Substituted-16-ene-22-thia-1alpha,25-dihydroxy-26,27-dimethyl-19-norvitamin D3 analogs: Synthesis, biological evaluation, and crystal structure” (Bioorg Med Chem, 2008).

Molecules are shown by their SMILES. Values joined by “and” are separate entries in the source; they are usually repeats but may differ in a detail not shown here. Equal values may be shown once.

The target in assay [1] is T1, Vitamin D3 receptor (Rattus norvegicus) (UniProt P13053).
T1 sequence (whole entry): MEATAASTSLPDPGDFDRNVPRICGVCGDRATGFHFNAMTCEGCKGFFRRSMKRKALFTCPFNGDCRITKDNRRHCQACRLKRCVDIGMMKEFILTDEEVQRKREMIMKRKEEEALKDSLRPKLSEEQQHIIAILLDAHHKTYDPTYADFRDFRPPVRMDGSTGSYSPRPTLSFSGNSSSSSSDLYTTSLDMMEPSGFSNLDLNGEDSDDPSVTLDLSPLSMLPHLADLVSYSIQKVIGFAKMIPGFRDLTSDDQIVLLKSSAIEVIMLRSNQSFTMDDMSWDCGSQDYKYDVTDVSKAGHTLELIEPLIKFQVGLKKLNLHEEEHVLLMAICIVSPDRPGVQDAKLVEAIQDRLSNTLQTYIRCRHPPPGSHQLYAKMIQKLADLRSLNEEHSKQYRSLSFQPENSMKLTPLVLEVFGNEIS
Kind of assay: Displacement of [3H]1-alpha,25-(OH)2D3 from rat recombinant VDR expressed in Escherichia coli BL21 (DE3). The essentials:
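Rat VDR-LBD lysate (sonicated cells) diluted ~1000-fold in 50 mM Tris pH 7.5 with 100 mM KCl, 5 mM DTT, 0.5% CHAPS and BSA 100 µg/mL. Ligand in EtOH preincubated 1 h at room temperature, then [3H]1α,25-(OH)2D3 (~5000 dpm) added for 18 h at 4 °C. Free ligand removed with dextran-coated charcoal, and bound fraction counted by scintillation. At least twice in duplicate.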
Background: Loss of bound radioactivity is the signal in a displacement assay; it reports binding, not function.

In assay [2] the target is Vitamin D3 receptor (Homo sapiens) (UniProt P11473). Kind of assay: Increase in human VDR-mediated transcriptional activity in african green monkey COS7 cells after 24 hrs by luciferase assay.
The test system of assay [3] is Bone marrow cell. Kind of assay: Effect on osteoclast formation in ddY mouse bone marrow cells co cultured with […] after 7 days.
Where [4] appears, read: Mus musculus, ddY, Bone marrow cell, 168 h.

As for `CCC(O)(CC)CCCS[C@H](C)C1=CC[C@H]2/C(=C/C=C3C[C@@H](O)C[C@H](O)C3)CCC[C@]12C`, the Activity in assay [1] was determined as 8%.

With `CCC(O)(CC)CS[C@H](C)C1=CC[C@H]2/C(=C/C=C3C[C@@H](O)C(=CCO)[C@H](O)C3)CCC[C@]12C` [listing 1 of 2 here], the EC50 in assay [2] stood at 29 pM.

In the case of `[H][C@@]12CC=C([C@@H](C)SCC(O)(CC)CC)[C@@]1(C)CCC/C2=C\C=C1/C[C@@H](O)[C@@](C)(O)[C@H](O)C1` (stereo partly specified), the EC50 in assay [2] turned out to be 4500 pM.

In the case of `CCC(O)(CC)CCS[C@@H](C)C1=CC[C@H]2/C(=C/C=C3C[C@@H](O)C[C@H](O)C3)CCC[C@]12C`, the Activity in assay [1] came to 100%.

For the molecule `CCC(O)(CC)CS[C@@H](C)C1=CC[C@H]2/C(=C/C=C3C[C@@H](O)C[C@H](O)C3)CCC[C@]12C`, the Activity in assay [1] is 60%.

Molecule `CCC(O)(CC)CSC(C)C1=CCC2/C(=C/C=C3\C[C@@H](O)[C@](C)(O)[C@H](O)C3)CCC[C@]12C` (stereo partly specified) displayed an EC50 in assay [2] of 17 pM.

Regarding `CCC(O)(CC)CSC(C)C1=CCC2/C(=C/C=C3C[C@@H](O)C(=CCO)[C@H](O)C3)CCC[C@]12C` (stereo partly specified) [listing 1 of 2 here], a half-maximal effect in assay [2] (EC50) was put at 26 pM.

In assay [2], `[H][C@@]12CC=C([C@@H](C)SCC(O)(CC)CC)[C@@]1(C)CCC/C2=C\C=C1\C[C@@H](O)[C@@](C)(O)[C@H](O)C1` (stereo partly specified) came in with an EC50 of 120 pM.

In the case of `[H][C@@]12CC=C([C@@H](C)SCC(O)(CC)CC)[C@@]1(C)CCC/C2=C\C=C1\C[C@@H](O)[C@H](OCCO)[C@H](O)C1` (stereo partly specified), the EC50 in assay [3] (bone marrow cell) was 430 pM; in assay [2] it was 115 pM.

Turning to `[H][C@@]12CC=C([C@@H](C)SCC(O)(CC)CC)[C@@]1(C)CCC/C2=C\C=C1/C[C@@H](O)[C@H](OCCO)[C@H](O)C1` (stereo partly specified), the results for the EC50 in assay [3] (setting [4]) and in assay [2] were 220 pM and 24 pM, respectively.

Take `CCC(O)(CC)CSC(C)C1=CCC2/C(=C/C=C3\C[C@@H](O)[C@H](OCCO)[C@H](O)C3)CCC[C@]12C` (stereo partly specified): the EC50 in assay [3] (setting [4]) was 35 pM; in assay [2], 2.1 pM.

Regarding `CCC(O)(CC)CCCS[C@@H](C)C1=CC[C@H]2/C(=C/C=C3C[C@@H](O)C[C@H](O)C3)CCC[C@]12C`, the Activity in assay [1] came out at 100%.

Molecule `CCC(O)(CC)CSC(C)C1=CCC2/C(=C/C=C3C[C@@H](O)C(=CCO)[C@H](O)C3)CCC[C@]12C` (stereo partly specified) [listing 2 of 2 here] displayed a concentration for a half-maximal effect (EC50) in assay [2] of 85 pM.

Consider `CCC(O)(CC)CS[C@H](C)C1=CC[C@H]2/C(=C/C=C3C[C@@H](O)C(C)(O)[C@H](O)C3)CCC[C@]12C` (stereo partly specified), for which the Activity in assay [1] was 12% and 0.5%.

As to `CCC(O)(CC)CS[C@H](C)C1=CC[C@H]2/C(=C/C=C3C[C@@H](O)C[C@H](O)C3)CCC[C@]12C`, in assay [1], the Activity turned out to be 6%.

In turn, `CCC(O)(CC)CSC(C)C1=CCC2/C(=C/C=C3/C[C@@H](O)[C@](C)(O)[C@H](O)C3)CCC[C@]12C` (stereo partly specified) showed an EC50 in assay [2] of 1900 pM.

`CCC(O)(CC)CS[C@H](C)C1=CC[C@H]2/C(=C/C=C3C[C@@H](O)C(=CCO)[C@H](O)C3)CCC[C@]12C` [listing 2 of 2 here] registered an EC50 in assay [2] of 200 pM.

`C=C1/C(=C\C=C2/CCC[C@]3(C)[C@@H]([C@H](C)CCCC(C)(C)O)CC[C@@H]23)C[C@@H](O)C[C@@H]1O` [CALCITRIOL]: the Activity in assay [1] amounted to 100%. The same molecule gave an EC50 in assay [3] (setting [4]) of 2000 pM.

Regarding `CCC(O)(CC)CSC(C)C1=CCC2/C(=C/C=C3C[C@@H](O)C(C)(O)[C@H](O)C3)CCC[C@]12C` (stereo partly specified), the Activity in assay [1] is 18% and 1%.

With `CCC(O)(CC)CCS[C@H](C)C1=CC[C@H]2/C(=C/C=C3C[C@@H](O)C[C@H](O)C3)CCC[C@]12C`, the Activity in assay [1] amounted to 4%.

Regarding `CCC(O)(CC)CSC(C)C1=CCC2/C(=C/C=C3/C[C@@H](O)[C@H](OCCO)[C@H](O)C3)CCC[C@]12C` (stereo partly specified), the EC50 was 40 pM in assay [3] (bone marrow cell) and 27 pM in assay [2].

A word on the EC50: it is the concentration that produces a half-maximal response.
